Source: ChEMBL document CHEMBL1136172, “Pyrrolo[2,3-h]quinolinones: synthesis and photochemotherapic activity” (Bioorg Med Chem Lett, 2003)

Columns and labels:
Assay type in all cases: functional, cell-based
Conditions in all cases: HT-1080, light or radiation study
HT-1080 [1] = assay: Inhibition of cell growth after irradiation at UVA dose of 6.5 J/cmE-2 in HT1080 human fibrosarcoma cell line
How it was run: (§1)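 HT-1080 cells from exponential culture seeded at 5×10⁴ cells/mL in DMEM with 10% FBS and penicillin/streptomycin, and allowed to adhere 18 h. Drug was dissolved in DMSO, diluted in HBSS pH 7.2 and incubated 30 min at 37 °C, 5% CO2. Cells were irradiated with lamps emitting mainly at 365 nm, then given medium for 72 h. Read-out was MTT versus untreated controls, with IC50 by linear regression from three experiments.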

HT-1080 [2] = assay: Inhibition of cell growth after irradiation at UVA dose of 2.6 J/cmE-2 in HT1080 human fibrosarcoma cell line; how it was run: as §1
HT-1080 [3] = assay: Inhibition of cell growth after irradiation at UVA dose of 3.2 J/cmE-2 in HT1080 human fibrosarcoma cell line; how it was run: as §1

| Structure (SMILES) | IC50 (HT-1080 [1]) [µM] | IC50 (HT-1080 [2]) [µM] | IC50 (HT-1080 [3]) [µM] |
| --- | --- | --- | --- |
| Cc1cc2c(n1-c1ccccc1)CCc1cc(C(=O)c3ccccc3)c(O)nc1-2 | 1.7 | 6.6 | 4.6 |
| Cc1cc2c(n1C)CCc1cc(S(=O)(=O)c3ccccc3)c(O)nc1-2 | 16.4 | > 20 | > 20 |
| Cc1cc2c(n1C)CCc1cc(C(=O)c3ccccc3)c(O)nc1-2 | > 20 | > 20 | > 20 |
| Cc1cc2c(n1-c1ccccc1)CCc1cc(S(=O)(=O)c3ccccc3)c(O)nc1-2 | 0.4 | 3.6 | 2.3 |
| Cc1cc2c(n1-c1ccccc1)CCc1cc(C#N)c(O)nc1-2 | 11.1 | > 20 | 13.1 |
| Cc1cc2c(n1Cc1ccccc1)CCc1cc(C(=O)c3ccccc3)c(O)nc1-2 | 1.9 | 14.7 | 9 |
| Cc1cc2c(n1Cc1ccccc1)CCc1cc(S(=O)(=O)c3ccccc3)c(O)nc1-2 | 1.8 | > 20 | 15.1 |
| O=c1ccc2ccc3occc3c2o1 [ANGELICIN] | 2.5 | 15.7 | 2.6 |
| COc1c2ccoc2cc2oc(=O)ccc12 [BERGAPTEN] | 0.9 | 8.5 | 1.8 |
| COc1c2occc2cc2ccc(=O)oc12 [METHOXSALEN] | 1.5 | 7.8 | 2.1 |
